The source made the active and inactive calls. No cut-off for these calls is given here.
Legend:
[1] = molecular target: Macrophage-stimulating protein receptor (Homo sapiens, UniProt Q04912); test: Inhibition of RON (unknown origin) using poly (Glu, Tyr) 4:1 as substrate after 60 mins by ELISA
Summary of the method: (§1)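 ELISA on wells precoated with 20 µg/mL poly(Glu,Tyr)4:1. Purified kinase with 10 µmol/L ATP in 50 mM HEPES pH 7.4, 50 mM MgCl₂, 0.5 mM MnCl₂, 0.2 mM Na₃VO₄, 1 mM DTT; 1% DMSO vehicle. 60 min at 37°C. Phosphotyrosine detected with PY99 antibody, then HRP anti-mouse IgG and o-phenylenediamine/H₂O₂, A490. Inhibition = [1−(A490/A490 control)]×100%; IC50 from curves.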

[2] = test system: NIH3T3; test: Antiproliferative activity against mouse NIH/3T3 cells expressing TPR/Met fusion protein after 72 hrs; type: functional, cell-based; conditions: NIH3T3, 72 h
Summary of the method: (§2)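 Cells seeded in 96-well plates, exposed next day to a range of compound concentrations and cultured 72 h; proliferation read by sulforhodamine B or CCK-8. IC50 as mean ± SD (μM) from three separate experiments.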

[3] = test system: BaF3; test: Induction of cell cycle arrest in mouse BAF3 cells expressing TPR/Met fusion protein assessed as accumulation at G1 phase at 1 uM after 24 hrs by propidium iodide staining-based FACS analysis (reference value: 26.6%); type: functional
[4] = molecular target: Epidermal growth factor receptor (Homo sapiens, UniProt P00533); test: Inhibition of EGFR (unknown origin) using poly (Glu, Tyr) 4:1 as substrate after 60 mins by ELISA; summary of the method: as §1
[5] = test system: BaF3; test: Antiproliferative activity against mouse BAF3 cells expressing TPR/Met fusion protein after 72 hrs; type: functional, cell-based; conditions: BaF3, 72 h; summary of the method: as §2
[6] = molecular target: T1, Hepatocyte growth factor receptor (Homo sapiens, UniProt P08581); test: Inhibition of c-Met in human EBC1 cells assessed as inhibition of p44/42 phosphorylation at 0.16 to 20 uM after 2 hrs by Western blotting analysis; type: cell-based
Summary of the method: (§3)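 Cells grown to exponential phase, treated with compound 2 h at 37°C, lysed in 1× SDS sample buffer, resolved on 10% SDS-PAGE and transferred to nitrocellulose for immunoblotting.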

[7] = test system: NCI-H661; test: Antiproliferative activity against human NCI-H661 cells after 72 hrs; conditions: NCI-H661, 72 h
[8] = test system: HCT-116; test: Antiproliferative activity against human HCT116 cells after 72 hrs; conditions: HCT-116, 72 h
[9] = test system: NCI-H441; test: Antiproliferative activity against human NCI-H441 cells after 72 hrs; conditions: NCI-H441, 72 h
[10] = molecular target: Tyrosine-protein kinase receptor UFO (Homo sapiens, UniProt P30530); test: Inhibition of AXL (unknown origin) using poly (Glu, Tyr) 4:1 as substrate after 60 mins by ELISA; summary of the method: as §1
[11] = molecular target: Hepatocyte growth factor receptor (Canis lupus familiaris) (UniProt Q75ZY9); test: Inhibition of c-Met in MDCK cells assessed as HGF-induced cell scattering at 3 uM after 24 hrs by microscopic analysis; type: cell-based
Summary of the method: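 MDCK cells plated at 1,500/well in 96-well plates and allowed to form clusters over 24 h. Then 24 h with compound plus 50 ng/mL recombinant human HGF in FBS-free medium. Fixed in 4% paraformaldehyde 15 min at room temperature, stained with 0.2% crystal violet and imaged by microscopy.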

[12] = test system: MKN-45; test: Induction of cell cycle arrest in human MKN45 cells assessed as accumulation at G1 phase at 1 uM after 24 hrs by propidium iodide staining-based FACS analysis (reference value: 39.1%); type: functional
[13] = molecular target: T1, Hepatocyte growth factor receptor; test: Inhibition of c-Met in gefitinib-resistant human HCC827 cells assessed as inhibition of p44/42 phosphorylation at 0.5 uM after 2 hrs by Western blotting analysis in presence of gefitinib; type: cell-based; summary of the method: as §3
[14] = test system: MDA-MB-231; test: Antiproliferative activity against human MDA-MB-231 cells after 72 hrs; conditions: MDA-MB-231, 72 h
[15] = test system: SK-OV-3; test: Antiproliferative activity against human SKOV3 cells after 72 hrs; conditions: SK-OV-3, 72 h
[16] = molecular target: T2, TPR/MET fusion protein (Mus musculus) (UniProt P16056+F6ZDS4); test: Inhibition of TPR/Met in mouse BAF3 cells assessed as inhibition of p44/42 phosphorylation at 0.08 to 10 uM after 2 hrs by Western blotting analysis; type: cell-based; summary of the method: as §3
[17] = test system: SK-MEL-28; test: Antiproliferative activity against human SK-MEL-28 cells after 72 hrs; conditions: SK-MEL-28, 72 h
[18] = molecular target: Tyrosine-protein kinase receptor TYRO3 (Homo sapiens, UniProt Q06418); test: Inhibition of TYRO3 (unknown origin) using poly (Glu, Tyr) 4:1 as substrate after 60 mins by ELISA; summary of the method: as §1
[19] = molecular target: Fibroblast growth factor receptor 1 (Homo sapiens, UniProt P11362); test: Inhibition of FGFR1 (unknown origin) using poly (Glu, Tyr) 4:1 as substrate after 60 mins by ELISA; summary of the method: as §1
[20] = test system: SNU-5; test: Antiproliferative activity against human SNU5 cells after 72 hrs; conditions: SNU-5, 72 h
[21] = molecular target: Mast/stem cell growth factor receptor Kit (Homo sapiens, UniProt P10721); test: Inhibition of c-kit (unknown origin) using poly (Glu, Tyr) 4:1 as substrate after 60 mins by ELISA
Summary of the method: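 Purified kinase incubated with 10 µmol/L ATP in wells pre-coated with 20 µg/mL poly(Glu,Tyr)4:1. Reaction ran 60 min at 37°C. Phosphotyrosine detected with PY99 antibody, then HRP anti-mouse IgG and o-phenylenediamine/H₂O₂, read at 490 nm. IC50 taken from inhibition curves.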

[22] = molecular target: T1, Hepatocyte growth factor receptor; test: Inhibition of c-Met phosphorylation in human SNU5 cells after 2 hrs by Western blotting analysis; type: cell-based; conditions: SNU-5
Summary of the method: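 Cells grown under regular conditions to exponential phase, exposed to compound at indicated concentrations for 2 h at 37°C, lysed in 1× SDS sample buffer. Lysates resolved on 10% SDS-PAGE and transferred to nitrocellulose for immunoblotting.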

[23] = molecular target: T2, TPR/MET fusion protein (Mus musculus); test: Inhibition of TPR/Met phosphorylation in mouse NIH3T3 cells after 2 hrs by Western blotting analysis; type: cell-based; summary of the method: as §3
[24] = molecular target: T2, TPR/MET fusion protein (Mus musculus); test: Inhibition of TPR/Met phosphorylation in mouse BAF3 cells after 2 hrs by Western blotting analysis; type: cell-based; summary of the method: as §3
[25] = test system: MCF7; test: Antiproliferative activity against human MCF7 cells after 72 hrs; conditions: MCF7, 72 h
[26] = molecular target: Proto-oncogene tyrosine-protein kinase receptor Ret (Homo sapiens, UniProt P07949); test: Inhibition of RET (unknown origin) using poly (Glu, Tyr) 4:1 as substrate after 60 mins by ELISA; summary of the method: as §1
[27] = test system: NIH3T3; test: Antitumor activity against mouse NIH/3T3 cells expressing TPR/Met allografted in mouse assessed as tumor growth inhibition at 100 mg/kg, po qd administered for 2 weeks measured twice per week relative to vehicle-treated control; type: functional; conditions: NIH3T3, 336 h, read-out: TGI
Summary of the method: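 Tumor fragments (1 mm³) implanted s.c. in right flank of nude mice by trocar. Randomized at 100–150 mm³ tumor volume. Dosed orally 7 days/week for 2 weeks; vehicle controls. Calipers twice weekly; TV = length×width²/2. Inhibition = 100%×{1−[(T day14−T day0)/(C day14−C day0)]}. n = 6/group, Student's t-test.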

T1 sequence (P08581 whole entry): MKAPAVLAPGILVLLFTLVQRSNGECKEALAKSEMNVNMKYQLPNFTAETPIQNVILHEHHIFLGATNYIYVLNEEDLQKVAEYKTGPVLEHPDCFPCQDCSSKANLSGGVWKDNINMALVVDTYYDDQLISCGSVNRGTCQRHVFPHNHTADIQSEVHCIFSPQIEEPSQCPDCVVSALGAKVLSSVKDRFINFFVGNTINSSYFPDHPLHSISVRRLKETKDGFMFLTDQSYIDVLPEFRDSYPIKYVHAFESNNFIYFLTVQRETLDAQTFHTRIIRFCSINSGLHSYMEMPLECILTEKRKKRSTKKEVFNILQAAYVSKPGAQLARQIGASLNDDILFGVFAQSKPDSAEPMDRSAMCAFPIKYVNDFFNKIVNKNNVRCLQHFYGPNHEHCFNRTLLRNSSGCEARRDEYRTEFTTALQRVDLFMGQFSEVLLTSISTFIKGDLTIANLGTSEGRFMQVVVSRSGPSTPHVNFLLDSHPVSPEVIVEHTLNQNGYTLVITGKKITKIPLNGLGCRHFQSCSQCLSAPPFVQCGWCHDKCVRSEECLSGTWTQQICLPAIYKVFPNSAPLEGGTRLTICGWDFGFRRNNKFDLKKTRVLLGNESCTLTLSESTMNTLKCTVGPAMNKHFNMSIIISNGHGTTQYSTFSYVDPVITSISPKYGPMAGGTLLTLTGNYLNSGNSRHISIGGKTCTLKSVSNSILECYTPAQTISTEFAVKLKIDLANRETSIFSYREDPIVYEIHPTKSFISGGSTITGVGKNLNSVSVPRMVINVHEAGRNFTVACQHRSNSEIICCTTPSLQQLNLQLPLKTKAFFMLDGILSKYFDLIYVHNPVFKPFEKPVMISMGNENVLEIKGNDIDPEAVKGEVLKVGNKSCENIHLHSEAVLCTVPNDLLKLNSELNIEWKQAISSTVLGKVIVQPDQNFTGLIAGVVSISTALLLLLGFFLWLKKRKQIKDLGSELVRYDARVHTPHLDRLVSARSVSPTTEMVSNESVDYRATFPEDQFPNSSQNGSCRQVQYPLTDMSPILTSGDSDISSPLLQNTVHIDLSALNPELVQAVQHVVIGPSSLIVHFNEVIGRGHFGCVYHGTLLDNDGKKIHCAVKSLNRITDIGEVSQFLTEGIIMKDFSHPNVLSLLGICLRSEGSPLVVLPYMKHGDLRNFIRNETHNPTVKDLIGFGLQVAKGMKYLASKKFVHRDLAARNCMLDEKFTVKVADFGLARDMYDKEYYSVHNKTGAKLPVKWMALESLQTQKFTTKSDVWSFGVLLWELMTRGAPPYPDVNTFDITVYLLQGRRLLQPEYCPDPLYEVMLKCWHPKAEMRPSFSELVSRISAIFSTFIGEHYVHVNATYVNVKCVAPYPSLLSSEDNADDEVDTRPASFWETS
T2 sequence (F6ZDS4 whole entry partner, the tested form may be a part): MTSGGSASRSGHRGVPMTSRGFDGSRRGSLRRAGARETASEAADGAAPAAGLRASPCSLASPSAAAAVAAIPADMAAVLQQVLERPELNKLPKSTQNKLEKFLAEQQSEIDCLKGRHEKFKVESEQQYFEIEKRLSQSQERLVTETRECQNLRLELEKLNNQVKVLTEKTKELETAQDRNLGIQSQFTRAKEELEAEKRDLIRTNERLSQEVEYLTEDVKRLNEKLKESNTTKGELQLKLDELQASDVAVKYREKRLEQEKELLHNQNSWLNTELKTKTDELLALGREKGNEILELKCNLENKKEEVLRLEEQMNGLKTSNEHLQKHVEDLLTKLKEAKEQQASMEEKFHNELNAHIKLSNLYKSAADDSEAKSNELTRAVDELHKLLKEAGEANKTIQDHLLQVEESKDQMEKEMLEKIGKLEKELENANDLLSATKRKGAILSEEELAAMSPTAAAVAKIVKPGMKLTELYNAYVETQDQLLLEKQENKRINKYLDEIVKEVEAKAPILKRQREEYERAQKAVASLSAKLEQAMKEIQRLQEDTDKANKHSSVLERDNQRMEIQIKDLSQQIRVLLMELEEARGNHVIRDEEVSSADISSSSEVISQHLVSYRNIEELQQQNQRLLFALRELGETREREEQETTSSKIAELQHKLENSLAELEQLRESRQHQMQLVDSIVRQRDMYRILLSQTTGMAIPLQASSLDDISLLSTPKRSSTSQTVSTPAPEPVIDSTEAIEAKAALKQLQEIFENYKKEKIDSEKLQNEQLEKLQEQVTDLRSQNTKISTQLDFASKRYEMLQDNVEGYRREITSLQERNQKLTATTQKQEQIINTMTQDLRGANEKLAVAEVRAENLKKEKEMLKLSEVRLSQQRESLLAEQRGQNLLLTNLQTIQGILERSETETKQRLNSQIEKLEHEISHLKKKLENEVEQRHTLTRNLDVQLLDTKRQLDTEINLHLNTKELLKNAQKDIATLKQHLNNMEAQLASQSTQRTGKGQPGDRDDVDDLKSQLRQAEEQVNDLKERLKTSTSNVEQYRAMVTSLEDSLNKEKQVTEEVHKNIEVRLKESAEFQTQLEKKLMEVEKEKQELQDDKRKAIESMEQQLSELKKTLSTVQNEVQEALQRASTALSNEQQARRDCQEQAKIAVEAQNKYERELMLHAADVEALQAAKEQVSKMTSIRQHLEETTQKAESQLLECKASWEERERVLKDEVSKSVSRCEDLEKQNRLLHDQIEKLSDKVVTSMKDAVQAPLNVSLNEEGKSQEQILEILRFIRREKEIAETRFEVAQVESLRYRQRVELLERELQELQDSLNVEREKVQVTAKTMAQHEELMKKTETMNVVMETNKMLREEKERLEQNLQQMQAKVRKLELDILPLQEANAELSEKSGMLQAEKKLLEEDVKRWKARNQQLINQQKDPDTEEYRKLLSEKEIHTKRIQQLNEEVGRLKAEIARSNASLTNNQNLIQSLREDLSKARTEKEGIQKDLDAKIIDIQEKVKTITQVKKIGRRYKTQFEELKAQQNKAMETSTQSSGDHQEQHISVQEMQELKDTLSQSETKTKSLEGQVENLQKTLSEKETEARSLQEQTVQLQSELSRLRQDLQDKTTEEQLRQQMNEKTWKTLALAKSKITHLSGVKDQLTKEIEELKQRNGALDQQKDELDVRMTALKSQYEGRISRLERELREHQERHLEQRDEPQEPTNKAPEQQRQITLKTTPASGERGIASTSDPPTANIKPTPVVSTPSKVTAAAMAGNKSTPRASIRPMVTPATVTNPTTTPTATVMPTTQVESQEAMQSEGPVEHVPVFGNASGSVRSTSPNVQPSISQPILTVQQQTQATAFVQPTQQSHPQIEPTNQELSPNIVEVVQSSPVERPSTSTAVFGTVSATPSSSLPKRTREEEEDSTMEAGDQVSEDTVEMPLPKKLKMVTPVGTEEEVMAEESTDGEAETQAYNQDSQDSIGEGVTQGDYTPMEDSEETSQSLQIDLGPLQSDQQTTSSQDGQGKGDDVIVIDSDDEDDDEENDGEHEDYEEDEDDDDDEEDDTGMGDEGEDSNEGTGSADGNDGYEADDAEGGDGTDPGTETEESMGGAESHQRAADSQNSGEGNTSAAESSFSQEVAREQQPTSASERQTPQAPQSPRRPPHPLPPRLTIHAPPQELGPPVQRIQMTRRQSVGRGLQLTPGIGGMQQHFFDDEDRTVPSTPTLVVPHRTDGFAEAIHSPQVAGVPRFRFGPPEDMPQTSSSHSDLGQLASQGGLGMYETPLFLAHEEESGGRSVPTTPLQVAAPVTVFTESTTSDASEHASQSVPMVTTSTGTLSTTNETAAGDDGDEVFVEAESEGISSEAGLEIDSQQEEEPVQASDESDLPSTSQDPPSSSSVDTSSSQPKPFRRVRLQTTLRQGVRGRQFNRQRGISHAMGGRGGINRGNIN
T2 sequence (P16056 25-1379 limits assumed): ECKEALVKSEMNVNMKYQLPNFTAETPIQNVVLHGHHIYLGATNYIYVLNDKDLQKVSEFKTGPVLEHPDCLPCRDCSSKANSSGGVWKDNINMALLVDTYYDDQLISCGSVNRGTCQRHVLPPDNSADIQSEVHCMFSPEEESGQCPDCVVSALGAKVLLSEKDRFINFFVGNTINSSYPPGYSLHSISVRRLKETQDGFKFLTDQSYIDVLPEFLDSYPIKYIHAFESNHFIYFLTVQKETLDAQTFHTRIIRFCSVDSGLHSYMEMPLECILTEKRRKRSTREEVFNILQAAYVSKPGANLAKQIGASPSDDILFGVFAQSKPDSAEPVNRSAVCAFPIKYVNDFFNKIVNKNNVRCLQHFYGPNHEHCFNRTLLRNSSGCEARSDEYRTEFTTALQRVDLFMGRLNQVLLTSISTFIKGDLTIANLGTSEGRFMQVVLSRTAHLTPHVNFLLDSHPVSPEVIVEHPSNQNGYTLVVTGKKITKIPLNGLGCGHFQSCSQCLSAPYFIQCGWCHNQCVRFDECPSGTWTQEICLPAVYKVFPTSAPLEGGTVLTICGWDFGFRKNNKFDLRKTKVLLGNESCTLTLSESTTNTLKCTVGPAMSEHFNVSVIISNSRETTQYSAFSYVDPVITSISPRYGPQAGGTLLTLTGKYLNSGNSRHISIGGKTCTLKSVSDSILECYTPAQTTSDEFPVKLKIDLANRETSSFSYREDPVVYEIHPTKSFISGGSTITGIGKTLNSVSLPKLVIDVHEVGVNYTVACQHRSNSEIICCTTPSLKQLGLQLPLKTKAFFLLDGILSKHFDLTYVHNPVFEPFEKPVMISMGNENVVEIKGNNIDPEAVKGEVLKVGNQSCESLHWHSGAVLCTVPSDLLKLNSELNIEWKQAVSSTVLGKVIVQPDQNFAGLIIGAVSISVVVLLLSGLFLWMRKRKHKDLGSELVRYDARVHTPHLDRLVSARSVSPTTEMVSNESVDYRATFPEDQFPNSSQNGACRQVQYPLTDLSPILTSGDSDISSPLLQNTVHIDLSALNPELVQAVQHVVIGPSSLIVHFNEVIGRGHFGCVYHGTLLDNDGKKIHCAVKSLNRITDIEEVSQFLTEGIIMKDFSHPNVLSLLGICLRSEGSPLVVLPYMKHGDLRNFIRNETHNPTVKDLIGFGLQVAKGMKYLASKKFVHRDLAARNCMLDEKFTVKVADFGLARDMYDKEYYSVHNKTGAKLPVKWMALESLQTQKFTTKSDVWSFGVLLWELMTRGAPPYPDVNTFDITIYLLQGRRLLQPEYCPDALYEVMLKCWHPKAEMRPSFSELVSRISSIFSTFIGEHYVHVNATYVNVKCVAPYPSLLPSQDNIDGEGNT

## C[C@@H](Sc1cc(-c2cnn(C3CCNCC3)c2)cnc1N)c1c(Cl)ccc(F)c1Cl
[1]
  IC50: 336 nM
[2]
  IC50: 610 nM
[3]
  Activity: 69.6%
[4]
  IC50: > 1000 nM
[5]
  IC50: 580 nM
[6]
  inhibition: Active
[7]
  IC50: 16.2 µM
[8]
  IC50: 14.3 µM
[9]
  IC50: 15.5 µM
[10]
  IC50: 446 nM
[11]
  inhibition: Active
[12]
  Activity: 60.1%
[13]
  inhibition: Active
[14]
  IC50: 12.1 µM
[15]
  IC50: 12.7 µM
[16]
  inhibition: Active
[17]
  IC50: 9.31 µM
[18]
  IC50: > 1000 nM
[19]
  IC50: > 1000 nM
[20]
  IC50: 190 nM
[21]
  IC50: > 1000 nM
[22]
  inhibition: Dose-dependent effect
[23]
  inhibition: Dose-dependent effect
[24]
  inhibition: Dose-dependent effect
[25]
  IC50: 11.6 µM
[26]
  IC50: > 1000 nM
[27]
  inhibition in vivo at 100 mg/kg: 45.5%

Source: ChEMBL document CHEMBL2440064, “Synthesis and biological evaluation of 2-amino-5-aryl-3-benzylthiopyridine scaffold based potent c-Met inhibitors” (Bioorg Med Chem, 2013)
